Reference: ChEMBL document CHEMBL4680130, “Substituted 4-phenylthiazoles: Development of potent and selective A, A and dual A/A adenosine receptor antagonists” (Eur J Med Chem, 2020)

Legend:
Adenosine receptor A2b [1] = biological target: T1, Adenosine receptor A2b (Homo sapiens, UniProt P29275); assay: Displacement of [3H]PSB-603 from human adenosine receptor A2B expressed in CHO cell membranes incubated for 75 mins by radioligand competition assay; set-up: species or system Cell membrane
T1 sequence (P29275 whole entry): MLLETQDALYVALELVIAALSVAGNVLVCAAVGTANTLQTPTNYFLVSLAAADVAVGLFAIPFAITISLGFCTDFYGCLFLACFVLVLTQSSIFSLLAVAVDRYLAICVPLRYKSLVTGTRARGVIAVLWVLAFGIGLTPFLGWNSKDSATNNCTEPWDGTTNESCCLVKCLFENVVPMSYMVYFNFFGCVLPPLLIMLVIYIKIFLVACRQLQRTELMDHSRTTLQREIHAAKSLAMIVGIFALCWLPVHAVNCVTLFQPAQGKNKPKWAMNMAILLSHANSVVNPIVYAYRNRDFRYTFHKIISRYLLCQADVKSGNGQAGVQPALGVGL

Adenosine receptor A2a [2] = biological target: Adenosine receptor A2a (Homo sapiens, UniProt P29274); assay: Displacement of [3H]MSX2 from human adenosine receptor A2A expressed in HEK293 cell membranes incubated for 30 mins by radioligand competition assay; set-up: species or system Cell membrane
[3] = biological target: Adenosine receptor A2a (Rattus norvegicus) (UniProt P30543); assay: Displacement of [3H]MSX2 from adenosine receptor A2A in rat brain striatum membranes at 0.1 uM incubated for 30 mins by radioligand competition assay relative to control; conditions: Cell membrane
Procedure, shortened: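 A2A binding, [3H]MSX-2 1.0 nM. Membranes: rat brain striatum, or HEK293 cells expressing human A2A. Adenosine deaminase preincubation 20 min, then 30 min at rt in 50 mM Tris-HCl pH 7.4 with 2.5% DMSO. Nonspecific binding defined by 50 µM NECA. GF/B filtration, scintillation counting. Single-concentration percent inhibition, ≥3 experiments in duplicate or triplicate.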

Adenosine receptor A3 [4] = biological target: T2, Adenosine receptor A3 (Homo sapiens, UniProt P0DMS8); assay: Displacement of [3H]PSB-11 from human adenosine receptor A3 expressed in CHO cell membranes incubated for 60 mins by radioligand competition assay; set-up: species or system Cell membrane
T2 sequence (P0DMS8 whole entry): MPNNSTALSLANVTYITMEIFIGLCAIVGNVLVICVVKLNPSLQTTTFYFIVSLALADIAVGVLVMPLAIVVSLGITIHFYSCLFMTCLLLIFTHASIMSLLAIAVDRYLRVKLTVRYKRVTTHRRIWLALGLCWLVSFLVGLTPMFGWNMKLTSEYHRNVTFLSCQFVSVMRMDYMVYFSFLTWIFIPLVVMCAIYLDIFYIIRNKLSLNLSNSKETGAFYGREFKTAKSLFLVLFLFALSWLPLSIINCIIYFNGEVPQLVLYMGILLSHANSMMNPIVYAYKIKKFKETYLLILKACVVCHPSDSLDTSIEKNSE

Adenosine receptor A1 [5] = biological target: T3, Adenosine receptor A1 (Rattus norvegicus, UniProt P25099); assay: Displacement of [3H]CCPA from adenosine receptor A1 in rat brain cortex membranes incubated for 90 mins by radioligand competition assay; type: cell membranes, Cell membrane
T3 sequence (P25099 whole entry): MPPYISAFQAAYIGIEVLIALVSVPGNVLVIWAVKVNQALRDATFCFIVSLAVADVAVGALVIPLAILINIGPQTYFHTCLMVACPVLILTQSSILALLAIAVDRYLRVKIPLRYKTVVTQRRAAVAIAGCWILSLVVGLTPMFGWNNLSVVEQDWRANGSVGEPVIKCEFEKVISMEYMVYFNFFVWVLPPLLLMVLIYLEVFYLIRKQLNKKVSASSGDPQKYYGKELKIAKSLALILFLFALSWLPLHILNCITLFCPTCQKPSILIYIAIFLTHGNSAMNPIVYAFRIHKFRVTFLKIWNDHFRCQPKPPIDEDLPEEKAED

Adenosine receptor A1 [6] = biological target: T4, Adenosine receptor A1 (Homo sapiens, UniProt P30542); assay: Displacement of [3H]CCPA from human adenosine receptor A1 expressed in CHO cell membranes incubated for 90 mins by radioligand competition assay; set-up: species or system Cell membrane
T4 sequence (P30542 whole entry): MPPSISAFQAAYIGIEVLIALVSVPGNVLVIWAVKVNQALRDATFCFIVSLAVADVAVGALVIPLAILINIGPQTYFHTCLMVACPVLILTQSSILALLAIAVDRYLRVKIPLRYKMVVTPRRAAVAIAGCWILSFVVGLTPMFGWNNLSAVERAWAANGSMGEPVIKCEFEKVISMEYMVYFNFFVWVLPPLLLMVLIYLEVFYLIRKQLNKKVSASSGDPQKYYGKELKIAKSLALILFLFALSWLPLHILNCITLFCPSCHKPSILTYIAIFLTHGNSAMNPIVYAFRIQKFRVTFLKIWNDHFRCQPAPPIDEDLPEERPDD

Adenosine receptor A2a [7] = biological target: Adenosine receptor A2a (Rattus norvegicus, UniProt P30543); assay: Displacement of [3H]MSX2 from adenosine receptor A2A in rat brain striatum membranes incubated for 30 mins by radioligand competition assay; type: cell membranes, Cell membrane
[8] = biological target: T5, Adenosine receptor A3 (Homo sapiens) (UniProt P0DMS8); assay: Displacement of [3H]PSB-11 from human adenosine receptor A3 expressed in CHO cell membranes at 0.1 uM incubated for 60 mins by radioligand competition assay; conditions: Cell membrane, dose 1 µM, in the assay text read “1 uM” for “0.1 uM”
T5 sequence (whole entry): T2 sequence (P0DMS8 whole entry)
Procedure, shortened: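 CHO membranes expressing human A3, [3H]PSB-11 0.5 nM. Nonspecific binding defined by 100 µM R-PIA. Adenosine deaminase preincubation 20 min, then 60 min at rt in 50 mM Tris-HCl pH 7.4 with 2.5% DMSO. Filtered on GF/B, scintillation counted.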

Adenosine receptor A1 [9] = biological target: T3, Adenosine receptor A1; assay: Displacement of [3H]CCPA from rat adenosine receptor A1 by radioligand competition assay
Procedure, shortened: (§1)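 A1 competition binding with [3H]CCPA, 0.5 nM. Membranes: CHO cells expressing human A1, or rat brain cortex. Membranes preincubated 20 min with adenosine deaminase (2 U/mL per mg protein). Incubation 90 min at rt in 50 mM Tris-HCl pH 7.4 with 2.5% final DMSO. Nonspecific binding defined by 10 µM 2-chloroadenosine. GF/B filtration, scintillation counting.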

Adenosine receptor A1 [10] = biological target: T3, Adenosine receptor A1; assay: Displacement of [3H]DPCPX from rat brain cortical membrane A1AR in presence of 100 uM of GTP by scintillation counting analysis; type: cell membranes, Cortex, Cell membrane
Adenosine receptor A1 [11] = biological target: T3, Adenosine receptor A1; assay: Displacement of [3H]DPCPX from rat brain cortical membrane A1AR in absence of GTP by scintillation counting analysis; type: cell membranes, Cortex, Cell membrane
Adenosine receptor A1 [12] = biological target: T3, Adenosine receptor A1; assay: Displacement of [3H]DPCPX from rat adenosine receptor A1 by radioligand competition assay
Procedure, shortened: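 Rat brain cortical membranes, [3H]DPCPX 0.4 nM. Nonspecific binding defined by 10 μM DPCPX. Curves run with and without 100 μM GTP. Incubation 90 min at rt in 50 mM Tris-HCl pH 7.4, after 20 min adenosine deaminase preincubation. Filtration, then scintillation counting. GTP shift is the IC50 with GTP divided by the IC50 without GTP.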

[13] = biological target: T6, Adenosine receptor A2b (Homo sapiens) (UniProt P29275); assay: Displacement of [3H]PSB-603 from human adenosine receptor A2B expressed in CHO cell membranes at 0.1 uM incubated for 75 mins by radioligand competition assay relative to control; conditions: Cell membrane
T6 sequence (whole entry): T1 sequence (P29275 whole entry)
Procedure, shortened: (§2)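 CHO membranes expressing human or rat A2B, [3H]PSB-603 0.3 nM. Nonspecific binding defined by 10 µM DPCPX. Preincubated 20 min with adenosine deaminase, then 75 min at rt in Tris-HCl pH 7.4 with 2.5% DMSO. Filters washed with ice-cold 50 mM Tris-HCl containing 0.1% BSA; scintillation counting.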

[14] = biological target: T7, Adenosine receptor A1 (Rattus norvegicus) (UniProt P25099); assay: Displacement of [3H]CCPA from adenosine receptor A1 in rat brain cortex membranes at 0.1 uM incubated for 90 mins by radioligand competition assay; conditions: Cell membrane, filed as antagonist; procedure, shortened: as §1
T7 sequence (whole entry): T3 sequence (P25099 whole entry)

Adenosine receptor A3 [15] = biological target: T8, Adenosine receptor A3 (Rattus norvegicus, UniProt P28647); assay: Displacement of [3H]NECA from rat adenosine receptor A3 expressed in CHO cell membranes incubated for 60 mins by radioligand competition assay; set-up: species or system Cell membrane
T8 sequence (P28647 whole entry): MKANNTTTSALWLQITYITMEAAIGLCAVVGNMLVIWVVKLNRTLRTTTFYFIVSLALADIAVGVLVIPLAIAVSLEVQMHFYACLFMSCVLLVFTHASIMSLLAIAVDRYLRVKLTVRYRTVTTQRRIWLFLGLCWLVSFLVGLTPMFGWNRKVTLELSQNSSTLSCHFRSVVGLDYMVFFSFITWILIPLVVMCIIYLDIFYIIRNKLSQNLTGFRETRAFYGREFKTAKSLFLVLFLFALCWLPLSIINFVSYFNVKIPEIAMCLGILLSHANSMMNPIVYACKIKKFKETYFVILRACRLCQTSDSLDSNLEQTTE

[16] = biological target: T9, Adenosine receptor A3 (Rattus norvegicus) (UniProt P28647); assay: Displacement of [3H]NECA from rat adenosine receptor A3 expressed in CHO cell membranes at 0.1 uM incubated for 60 mins by radioligand competition assay relative to control; conditions: Cell membrane
T9 sequence (whole entry): T8 sequence (P28647 whole entry)
Procedure, shortened: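 CHO membranes expressing rat A3, [3H]NECA 10 nM. Nonspecific binding defined by 100 µM R-PIA. Preincubated 20 min with adenosine deaminase, then 60 min at rt in 50 mM Tris-HCl pH 7.4 with 2.5% DMSO. GF/B filtration, scintillation counting.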

Adenosine receptor A2b [17] = biological target: T10, Adenosine receptor A2b (Rattus norvegicus, UniProt P29276); assay: Displacement of [3H]PSB-603 from rat adenosine receptor A2B expressed in CHO cell membranes incubated for 75 mins by radioligand competition assay; set-up: species or system Cell membrane; procedure, shortened: as §2
T10 sequence (P29276 whole entry): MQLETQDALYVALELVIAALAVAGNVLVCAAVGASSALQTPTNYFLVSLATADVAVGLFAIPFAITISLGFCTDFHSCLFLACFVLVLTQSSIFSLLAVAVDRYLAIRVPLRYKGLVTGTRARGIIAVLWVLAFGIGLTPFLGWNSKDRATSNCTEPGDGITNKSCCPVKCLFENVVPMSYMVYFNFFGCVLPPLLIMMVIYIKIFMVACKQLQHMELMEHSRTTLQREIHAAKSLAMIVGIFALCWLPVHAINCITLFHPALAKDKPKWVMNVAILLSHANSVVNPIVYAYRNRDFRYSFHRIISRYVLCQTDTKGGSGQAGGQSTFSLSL

Chain of Adenosine receptor A2a (Homo sapiens, UniProt P29274) (P29274 whole entry): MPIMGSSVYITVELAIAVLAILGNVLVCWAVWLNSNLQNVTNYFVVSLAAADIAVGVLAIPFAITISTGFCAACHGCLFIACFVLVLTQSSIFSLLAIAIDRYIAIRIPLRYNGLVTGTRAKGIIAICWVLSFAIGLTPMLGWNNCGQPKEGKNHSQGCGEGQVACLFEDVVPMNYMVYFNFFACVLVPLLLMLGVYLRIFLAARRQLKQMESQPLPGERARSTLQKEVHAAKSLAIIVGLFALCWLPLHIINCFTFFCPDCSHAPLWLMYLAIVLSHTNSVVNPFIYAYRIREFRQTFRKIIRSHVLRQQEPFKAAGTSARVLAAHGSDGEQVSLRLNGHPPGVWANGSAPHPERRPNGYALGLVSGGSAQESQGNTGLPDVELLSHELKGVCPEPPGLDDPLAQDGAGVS
Chain of Adenosine receptor A2a (Rattus norvegicus) (P30543 whole entry): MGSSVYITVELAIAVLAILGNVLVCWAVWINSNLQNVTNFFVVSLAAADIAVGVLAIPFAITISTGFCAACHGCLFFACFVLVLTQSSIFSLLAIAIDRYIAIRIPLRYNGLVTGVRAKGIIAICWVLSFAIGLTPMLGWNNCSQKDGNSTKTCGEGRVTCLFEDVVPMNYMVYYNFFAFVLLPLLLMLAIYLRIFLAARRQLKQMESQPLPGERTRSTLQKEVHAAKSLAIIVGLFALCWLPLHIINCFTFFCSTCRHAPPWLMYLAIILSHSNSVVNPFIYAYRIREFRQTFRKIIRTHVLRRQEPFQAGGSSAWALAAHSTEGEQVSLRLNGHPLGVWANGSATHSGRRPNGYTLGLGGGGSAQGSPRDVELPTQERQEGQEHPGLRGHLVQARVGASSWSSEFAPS
Chain of Adenosine receptor A2a (Rattus norvegicus, UniProt P30543) (P30543 whole entry): as above

SMILES | Ki (Adenosine receptor A2b [1]) [nM] | Ki (Adenosine receptor A2a [2]) [nM] | inhibition [3] [%] | Ki (Adenosine receptor A3 [4]) [nM] | Ki (Adenosine receptor A1 [5]) [nM] | Ki (Adenosine receptor A1 [6]) [nM] | Ki (Adenosine receptor A2a [7]) [nM] | inhibition [8] [%] | Ki (Adenosine receptor A1 [9]) [nM] | IC50 (Adenosine receptor A1 [10]) [nM] | IC50 (Adenosine receptor A1 [11]) [nM] | Ki (Adenosine receptor A1 [12]) [nM] | inhibition [13] [%] | inhibition [14] [%] | Ki (Adenosine receptor A3 [15]) [nM] | inhibition [16] [%] | Ki (Adenosine receptor A2b [17]) [nM]
COc1ccc(C(=O)Nc2nc(-c3ccccc3)c(-c3nc4ccccc4c(=O)n3-c3ccc(C)cc3)s2)cc1 | > 100 | > 1000 | 15 | 27.8 | > 1000 | > 1000 | > 1000 |  |  |  |  |  | 2 | 25 | > 10000 | 15 | 
O=C(Nc1nc(-c2ccccc2)c(C(=O)c2ccc(F)cc2F)s1)c1ccccc1 | > 100 | 77.7 |  | 67.8 | 2.79 | 55.3 | > 1000 |  | 2.79 | 3.14 | 3.15 | 2.93 |  |  |  |  | 
COc1ccc(C(=O)Nc2nc(-c3ccccc3)c(C(=O)c3ccc(Cl)cc3)s2)cc1 | > 100 | > 1000 | 12 | > 1000 | 1.01 | 32.3 | > 1000 |  |  |  |  |  |  |  | > 10000 |  | > 100

Further lines, results first:

Ki (Adenosine receptor A2b [1]) [nM] | Ki (Adenosine receptor A2a [2]) [nM] | inhibition [3] [%] | Ki (Adenosine receptor A3 [4]) [nM] | Ki (Adenosine receptor A1 [5]) [nM] | Ki (Adenosine receptor A1 [6]) [nM] | Ki (Adenosine receptor A2a [7]) [nM] | inhibition [8] [%] | Ki (Adenosine receptor A1 [9]) [nM] | IC50 (Adenosine receptor A1 [10]) [nM] | IC50 (Adenosine receptor A1 [11]) [nM] | Ki (Adenosine receptor A1 [12]) [nM] | inhibition [13] [%] | inhibition [14] [%] | Ki (Adenosine receptor A3 [15]) [nM] | inhibition [16] [%] | Ki (Adenosine receptor A2b [17]) [nM] | SMILES
> 100 | > 1000 | 16 | > 1000 | 1.77 | 13.6 | > 1000 | 37 |  |  |  |  |  |  |  |  |  | COc1ccc(C(=O)Nc2nc(-c3ccccc3)c(C(=O)c3ccc(OC)cc3)s2)cc1
> 100 | > 1000 |  | 42.2 | 0.348 | 7.57 | 1210 |  | 0.348 | 0.084 | 0.067 | 0.0628 | 2 |  |  |  |  | Cc1ccc(C(=O)c2sc(NC(=O)c3ccco3)nc2-c2ccccc2)cc1
